Screening results as filed in PubChem BioAssay.
APJ ag = agonists of human APJ apelin receptor | actives 0.11% (n = 330,000) | P35414 | activation, % at 20 µM | CHO-K1 APJ PathHunter beta-arrestin, luminescence; 0% DMSO wells, 100% apelin;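 active = activation more than six SD over the plate average, tested at 20 µM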;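 also: 0% = DMSO alone and 100% = apelin-13 at 10 nM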
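Test system – PathHunter CHO-K1 APJ (AGTRL-1) beta-arrestin reporter cells · Input – 1000 cells/well · Compound – single test compound dose, 20 µM final, 1% DMSO · Times – compound stimulation 90 min at 25 °C, detection 60 min · Technique – beta-gal luminescence · Read-out basis – APJ–arrestin association signal · Control set – negative DMSO alone, positive Apelin-13 at 10 nM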
EBI2 antag = EBI2 (human) antagonism; P32249; EBI2 beta-arrestin recruitment, luminescence, 7a,25-OHC stimulated; actives 0.81% (n = 360,000); AID 651636; inhibition, % at 5 µM; in the data active = inhibition above about 38%;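 also: enzyme fragment complementation signal reports receptor beta-arrestin coupling in cells; 0% = agonist plus DMSO wells and 100% = wells without agonist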
CXCR6 block = CXCR6 (human) receptor inhibition; inhibition, % at 20 µM; CHO-K1 PathHunter CXCR6 beta-arrestin, luminescence; actives 0.36% (n = 360,000); AID 602244; O00574; in the data active = inhibition above about 34%, passing the limit was not always enough;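 also: antagonist mode with CXCL16 agonist at 10 nM final; 0% = 10 nM CXCL16 with DMSO and 100% = unstimulated wells without agonist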
Target sequence (O00574 whole entry, looked up): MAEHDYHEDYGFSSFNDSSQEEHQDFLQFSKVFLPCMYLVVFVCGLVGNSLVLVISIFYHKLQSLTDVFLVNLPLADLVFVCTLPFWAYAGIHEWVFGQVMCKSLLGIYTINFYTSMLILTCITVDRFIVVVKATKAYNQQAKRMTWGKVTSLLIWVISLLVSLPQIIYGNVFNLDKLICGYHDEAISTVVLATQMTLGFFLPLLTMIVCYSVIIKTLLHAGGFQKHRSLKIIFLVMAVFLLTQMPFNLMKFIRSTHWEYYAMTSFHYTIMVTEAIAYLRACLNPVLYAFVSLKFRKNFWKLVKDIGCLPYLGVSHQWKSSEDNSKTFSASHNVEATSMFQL
CCR6 antag = antagonists of human CCR6 receptor; actives 0.49% (n = 340,000); inhibition, % at 20 µM; CHO-K1 CCR6 PathHunter beta-arrestin, luminescence, CCL20-stimulated; P51684;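 active = compounds whose inhibition of the agonist-driven luminescence signal at 20 µM reaches about 50%, limit read from the data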;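 also: cells stimulated with CCL20 at 14 nM final; plate controls were DMSO with CCL20 for no effect and DMSO without agonist for full effect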
APJ antag = antagonists of human APJ apelin receptor | P35414 | inhibition, % at 20 µM | CHO-K1 APJ beta-arrestin complementation, luminescence | actives 0.32% (n = 330,000);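 active = inhibition above about 40% at 20 µM, limit read from the data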;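 also: cells challenged with 10 nM apelin-13 agonist together with compound; plate controls were apelin-13 plus DMSO wells for no effect and DMSO wells lacking apelin-13 for full effect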
EBI2 antag conf = EBI2 (human) antagonism, single concentration confirmation | shares compounds with EBI2 antag | EBI2 beta-arrestin luminescence, 7a,25-OHC antagonism | inhibition, % at 5 µM | actives 29% (n = 2,400) | AID 651997;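 active = inhibition of at least 50%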
EBI2 agonist = activates EBI2, counter-screen for EBI2 antagonists. shares compounds with EBI2 antag. EBI2-expressing cells, agonist mode, luminescence, 60 min; 0% vehicle, 100% 7α,25-dihydroxycholesterol control. activation, % at 5 µM. 2,400 tested, under 10 active;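 active = activation of at least 50%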
bGal cs = counter-screen for EBI2 antagonists: E. coli beta-galactosidase inhibition; AID 652176; inhibition, % at 5 µM; purified beta-galactosidase, luminescent Galacton Star, 15 min; actives 1% (n = 2,400); shares compounds with EBI2 antag;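 active = replicate-average signal at least 3 plate SD below neutral wells, shown as high inhibition, flagging enzyme-inhibiting false positives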;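 also: 0% = DMSO wells with enzyme and 100% = wells lacking enzyme; higher means stronger loss of beta-gal luminescence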
Numbers without * were called inactive; nt = no result shown. Shown are actives, neighbours in structure and some others; about 1.5% of the full set was active somewhere.

SMILES | APJ ag | EBI2 antag | CXCR6 block | CCR6 antag | APJ antag | EBI2 antag conf | EBI2 agonist | bGal cs
COCCOC(=O)c1c(NC(=O)CN(C)c2ccccc2)sc(C(N)=O)c1C | -3 | 88* | 7 | 1 | -3 | 54* | 3 | 11
COc1ccc(Br)cc1CN(C)C(C)C(=O)Nc1cc([N+](=O)[O-])ccc1OC (stereo not drawn) | -5 | 40* | 7 | 7 | 4 | 13 | 1 | 0
O=C(NCc1ccc(Cl)cc1)C1CCC(CNS(=O)(=O)c2ccccc2)CC1 (stereo not drawn) | -1 | 59* | -6 | 14 | 4 | 10 | 0 | 4
CCCCCCn1c(=O)n2n(c1=O)C[C@]1(OC(=O)NCc3ccco3)CN(S(=O)(=O)c3ccc(C)cc3)C[C@]1(O)C2 | nt | 2 | -3 | nt | nt | nt | nt | nt
O=C(/C=C/c1ccccc1)N1CCN(c2ccccn2)CC1 | -3 | 88* | 7 | 13 | 9 | 74* | 1 | 2
COc1cc(C(=O)Nc2cc3c(cc2N2CCCCC2)n(C)c(=O)n3C)cc(OC)c1OC | 2 | 25 | -3 | 3 | -1 | nt | nt | nt
CC1=C(C)Cc2c(OC(=O)c3ccccc3)ccc(OC(=O)c3ccccc3)c2C1 | -2 | nt | nt | nt | 6 | nt | nt | nt
O=c1[nH][nH]c2c1C(C1CCCCC1)OC(C1CCCCC1)C2 (stereo not drawn) | nt | 1 | -8 | nt | nt | nt | nt | nt
CCC(C(=O)NCCc1ccc(S(N)(=O)=O)cc1)c1ccccc1 (stereo not drawn) | 1 | 0 | 7 | 11 | -12 | nt | nt | nt
COc1ccc([C@H]2CC(=O)C=C(c3ccc4ncccc4c3)C2)cc1OC | -3 | 47* | 1 | 16 | 6 | 24 | 1 | 3
O=C(CSc1ccc(Cl)cc1)Nc1ccccc1N1CCN(C(=O)c2ccc(Cl)cc2)CC1 | 0 | 43* | 9 | 11 | -1 | 14 | 0 | 5
Cc1ccc(/C=N/NC(=O)CN2CCN(S(=O)(=O)c3ccc(Br)cc3)CC2)s1 | -3 | 69* | -2 | 3 | -6 | 52* | 0 | 5
Cc1ncc([N+](=O)[O-])n1CC(=O)NC1CCCCCC1 | -2 | 4 | -2 | 12 | 23 | nt | nt | nt
Nc1sc2c(c1C(=O)NCCc1ccccc1)CCCC2 | nt | 4 | nt | nt | nt | nt | nt | nt
Cc1cc(C)c(S(=O)(=O)N(C2=NCCS2)S(=O)(=O)c2c(C)cc(C)cc2C)c(C)c1 | -2 | 56* | -1 | 15 | 6 | 18 | 0 | -4
O=C(CCN=C1NS(=O)(=O)c2ccccc21)OCc1nnc(-c2ccc([N+](=O)[O-])cc2)o1 | 6 | -10 | -23 | -10 | 4 | nt | nt | nt
CCn1c(=O)cc(C(=O)OC)sc1=Nc1ccc(F)c(F)c1 | -1 | 51* | 8 | 14 | 13 | 53* | 2 | 6
N#Cc1nc(COc2ccccc2)oc1N1CCN(Cc2ccccc2)CC1 | 0 | 37 | 7 | 14 | 8 | nt | nt | nt
CCCOc1ccc(C(=O)N/N=C/c2c[nH]c3ccc(Br)cc23)cc1 | -4 | 1 | -10 | -18 | -11 | nt | nt | nt
COc1ccc([C@H]2CC(=O)C=C(c3ccc4ncccc4c3)C2)cc1 | -1 | 82* | 7 | 17 | -6 | 58* | 0 | 8
Cc1nc(CCNC(=O)C2CCC(=O)N(Cc3cccc(F)c3)C2)sc1C (stereo not drawn) | 1 | 3 | 6 | -1 | 10 | nt | nt | nt
CCOc1ccccc1C(=O)N/N=C/c1cccc2cccnc12 | 5 | -13 | -5 | -13 | -13 | nt | nt | nt
CCN1CCN(C(=O)c2cc(=O)c3cc(C)ccc3o2)CC1 | -3 | 67* | 0 | -4 | 22 | 42 | 0 | 9
COc1ccc(-n2c(Cc3cccn3C)nnc2SCC(=O)Nc2cccc(C)c2C)cc1 | -3 | 49* | 5 | 5 | 7 | 25 | -2 | -8
O=S(=O)(NC1C2CC3CC(C2)CC1C3)c1ccccc1 (stereo not drawn) | -5 | -5 | 3 | 4 | -6 | nt | nt | nt
COc1ccc(C(c2nnnn2Cc2ccccc2)N2CCN(C/C=C/c3ccccc3)CC2)cc1 (stereo not drawn) | nt | 50* | 16 | nt | nt | 20 | 1 | -14
NNC(=O)c1cc(-c2cccs2)nc2ccccc12 | 1 | -9 | -28 | -17 | -5 | nt | nt | nt
CC[C@H]1C(=O)[C@@H](Cc2ccccc2)[C@@H]2CCN3C(=O)CCC[C@H]1[C@H]23 | nt | 2 | -11 | 6 | nt | nt | nt | nt
